Consider 21 molecules from ChEMBL document CHEMBL4024774 (J Med Chem, 2017).

The Ki is the equilibrium dissociation constant of an inhibitor or competing ligand from its target. The term IC50 denotes the concentration that gives 50% inhibition.

Data set [1] concerns the target Sodium-dependent serotonin transporter (Rattus norvegicus, UniProt P31652). Briefly: Displacement of [3H]citalopram from Sprague-Dawley rat brain SERT after 60 mins by liquid scintillation counting method. Summed up: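 Male Sprague-Dawley rat brain stem membranes in 50 mM Tris with 120 mM NaCl and 5 mM KCl, pH 7.4. […] Nonspecific binding with 10 μM fluoxetine. Filtered on GF/B filters presoaked in 0.3% PEI, scintillation counted.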

Data set [2] in a line: Displacement of [3H]nisoxetine from Sprague-Dawley rat brain NET after 180 mins by liquid scintillation counting method. Summed up: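 Frontal cortex membranes from male Sprague-Dawley rats in 50 mM Tris, 120 mM NaCl, 5 mM KCl, pH 7.4. […] Nonspecific binding with 1 μM desipramine. Methanol level held constant across tubes. Filtered on GF/B filters in 0.05% PEI.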
On the technique in general: Loss of bound radioactivity is the signal in a displacement assay; it reports binding, not function.

In data set [3] the target is Sodium-dependent dopamine transporter (Rattus norvegicus, UniProt P23977). Briefly: Displacement of [3H]WIN35428 from Sprague-Dawley rat brain DAT after 120 mins by liquid scintillation counting method. Summed up: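 Rat striatal membranes (male Sprague-Dawley) in sucrose phosphate buffer pH 7.4. […] Terminated by filtration on GF/B filters presoaked in 0.05% PEI, then scintillation counting.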

Data set [4] in a line: Selectivity ratio of IC50 for human ERG expressed in HEK cells to Ki for Sprague-Dawley rat brain DAT. The format is cell-based.
Data set [5] deals with Voltage-gated inwardly rectifying potassium channel KCNH2 (Homo sapiens, UniProt Q12809). The experiment in a line: Displacement of [3H]Dofetilide from human ERG expressed in HEK cells after 180 mins by scintillation counting method. In kind it is cell-based.
The species entered for data set [6] is Homo sapiens. The experiment in a line: Selectivity ratio of Ki for human DAT […] mutant expressed in African green monkey COS7 cells to Ki for wild type human DAT expressed in African green monkey COS7 cells. The format is cell-based. An outline of the steps:
(§1)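 Whole COS7 cells transiently expressing human DAT WT or the Y156F mutant, washed in ice-cold uptake buffer. Incubated with [³H]WIN 35,428 and inhibitor (1 nM–1 mM, 12 concentrations) at 5 °C to equilibrium (>90 min). Triplicates. Ki from IC50 by nonlinear regression and Cheng–Prusoff. Ratio is Y156F Ki over WT Ki.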

Data set [7] is described as follows: Inhibition of […] uptake at human DAT […] mutant expressed in African green monkey COS7 cells after 90 mins. In kind it is cell-based. An outline of the steps: as §1
Data set [8] has as its target T1, Sodium-dependent dopamine transporter (Homo sapiens, UniProt Q01959). Briefly: Inhibition of [3H]DA uptake at wild type human DAT expressed in African green monkey COS7 cells after 5 mins by beta scintillation counting method. The format is cell-based. An outline of the steps:
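COS7 cells transiently transfected with synthetic human DAT and assayed 2 days later. Preincubated with inhibitor (1 nM–1 mM, 12 concentrations) in HEPES uptake buffer pH 7.4 containing ascorbate and a COMT inhibitor. 6–10 nM [³H]DA added for 5 min at rt. Nonspecific uptake with 1 μM nomifensine. Cells lysed in SDS and scintillation counted. Run in triplicate. Ki from IC50 by Cheng–Prusoff.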

For data set [9], the target named is T1, Sodium-dependent dopamine transporter. Briefly: Inhibition of […] uptake at wild type human DAT expressed in African green monkey COS7 cells after 90 mins. In kind it is cell-based. An outline of the steps: as §1
Data set [10] relates to Liver. The experiment in a line: Metabolic stability in mouse liver microsomes assessed as parent compound remaining at 10 uM after 1 hr in presence of NADPH by LC/MS/MS analysis. The format is ADME, microsome. Summed up: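 Mouse liver microsomes at 0.5 mg/mL with test compound at 10 μM final, in 100 mM potassium phosphate pH 7.4 with an NADPH regenerating system (1.3 mM NADPH). Reaction started by adding microsomes. Controls run without cofactor. Parent remaining measured by LC/MS/MS on a C18 column with formic acid/acetonitrile gradient. Triplicate.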

Data set [11] concerns Mus musculus. The experiment in a line: Decrease in locomotory activity in Swiss Webster mouse at 56 mg/kg, ip after 1 hr relative to control. In kind it is functional. Details: scale not given: the % may be the effect or the level left. Summed up: (§2)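 Male Swiss Webster mice, ambulatory activity counted in 40 cm³ clear acrylic chambers over a 1 h session with no prior habituation. Drug given i.p. at 1 mL/kg immediately before the session. 6 mice per dose, each used once. Analysed by ANOVA then Dunnett's test against vehicle.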

The test system of data set [12] is Mus musculus. Briefly: Effect on execution of behavioral task in Swiss Webster mouse assessed as overall group response rate at 0.3 to 30 mg/kg, ip relative to control. In kind it is organism-based. The following applies: in vivo. An outline of the steps: (§3)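 Testing began after ≥85% correct responding on 4 consecutive sessions. Test drug given i.p. at 0.1–30 mg/kg, 5 or 30 min before the session, with 10 consecutive responses on either lever reinforced. ED50 taken from a linear fit. Response rate expressed as % of saline. 6 mice.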

Data set [13] deals with Mus musculus. Briefly: Effect on discriminating cocaine from saline in Swiss Webster mouse assessed as cocaine lever response at 0.3 to 30 mg/kg, ip administered 5 to 30 mins prior to training session relative to control. The format is functional. An outline of the steps:
as §3

Data set [14] relates to Mus musculus. Briefly: Decrease in locomotory activity in Swiss Webster mouse at 3 to 30 mg/kg, ip after 1 hr relative to control. In kind it is functional, organism-based. An outline of the steps: as §2

The structures appear in SMILES notation. Active and inactive are the calls of the source. The rule behind the calls is not given here. Where only a bound is given, the exact number is not on record here.

Chain of Voltage-gated inwardly rectifying potassium channel KCNH2 (Q12809 whole entry): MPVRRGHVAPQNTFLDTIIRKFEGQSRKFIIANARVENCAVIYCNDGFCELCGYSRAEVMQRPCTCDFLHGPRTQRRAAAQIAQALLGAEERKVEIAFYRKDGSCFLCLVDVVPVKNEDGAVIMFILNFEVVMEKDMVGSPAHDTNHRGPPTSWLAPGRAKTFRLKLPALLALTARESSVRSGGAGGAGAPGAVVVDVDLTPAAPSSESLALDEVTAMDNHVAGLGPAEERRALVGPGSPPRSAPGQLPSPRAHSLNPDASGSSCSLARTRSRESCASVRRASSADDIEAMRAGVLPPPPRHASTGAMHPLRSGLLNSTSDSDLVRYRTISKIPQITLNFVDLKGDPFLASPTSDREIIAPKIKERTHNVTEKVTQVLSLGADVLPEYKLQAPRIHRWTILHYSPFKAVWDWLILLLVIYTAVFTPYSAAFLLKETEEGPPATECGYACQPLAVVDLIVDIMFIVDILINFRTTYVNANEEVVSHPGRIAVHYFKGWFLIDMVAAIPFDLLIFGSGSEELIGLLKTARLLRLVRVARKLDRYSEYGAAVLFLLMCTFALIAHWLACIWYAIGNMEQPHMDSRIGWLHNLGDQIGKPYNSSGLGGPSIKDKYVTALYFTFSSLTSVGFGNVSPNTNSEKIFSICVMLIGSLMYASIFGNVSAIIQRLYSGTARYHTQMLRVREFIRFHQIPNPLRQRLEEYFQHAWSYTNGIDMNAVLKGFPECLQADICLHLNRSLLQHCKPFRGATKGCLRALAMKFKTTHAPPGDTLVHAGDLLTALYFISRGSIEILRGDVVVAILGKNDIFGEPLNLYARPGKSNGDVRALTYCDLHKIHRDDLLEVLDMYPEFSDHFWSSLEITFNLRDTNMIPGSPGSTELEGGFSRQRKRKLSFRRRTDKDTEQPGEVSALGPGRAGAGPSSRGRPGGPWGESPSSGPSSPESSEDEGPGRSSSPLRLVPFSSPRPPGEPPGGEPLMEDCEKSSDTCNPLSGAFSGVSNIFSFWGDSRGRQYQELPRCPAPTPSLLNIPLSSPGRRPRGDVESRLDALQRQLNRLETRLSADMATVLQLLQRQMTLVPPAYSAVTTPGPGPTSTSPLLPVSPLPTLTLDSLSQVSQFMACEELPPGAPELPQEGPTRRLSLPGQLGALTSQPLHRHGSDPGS
T1 sequence (Q01959 whole entry): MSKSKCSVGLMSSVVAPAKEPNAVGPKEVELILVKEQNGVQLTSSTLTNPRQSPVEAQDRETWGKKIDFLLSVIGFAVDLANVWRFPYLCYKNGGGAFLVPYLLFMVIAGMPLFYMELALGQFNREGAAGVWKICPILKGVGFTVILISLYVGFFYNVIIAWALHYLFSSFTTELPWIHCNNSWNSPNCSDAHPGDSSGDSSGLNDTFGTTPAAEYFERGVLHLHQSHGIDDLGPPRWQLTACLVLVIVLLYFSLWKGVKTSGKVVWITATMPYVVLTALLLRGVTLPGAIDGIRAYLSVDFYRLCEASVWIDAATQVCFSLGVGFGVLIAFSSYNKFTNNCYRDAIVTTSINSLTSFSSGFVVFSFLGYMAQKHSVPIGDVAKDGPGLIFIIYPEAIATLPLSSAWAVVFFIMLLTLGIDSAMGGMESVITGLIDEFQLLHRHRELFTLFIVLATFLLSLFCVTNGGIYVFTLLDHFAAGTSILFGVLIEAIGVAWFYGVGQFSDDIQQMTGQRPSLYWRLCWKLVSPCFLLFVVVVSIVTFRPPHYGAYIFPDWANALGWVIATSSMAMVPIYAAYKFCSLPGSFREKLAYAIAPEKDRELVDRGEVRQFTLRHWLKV
Chain of Sodium-dependent dopamine transporter (Rattus norvegicus, UniProt P23977) (P23977 whole entry): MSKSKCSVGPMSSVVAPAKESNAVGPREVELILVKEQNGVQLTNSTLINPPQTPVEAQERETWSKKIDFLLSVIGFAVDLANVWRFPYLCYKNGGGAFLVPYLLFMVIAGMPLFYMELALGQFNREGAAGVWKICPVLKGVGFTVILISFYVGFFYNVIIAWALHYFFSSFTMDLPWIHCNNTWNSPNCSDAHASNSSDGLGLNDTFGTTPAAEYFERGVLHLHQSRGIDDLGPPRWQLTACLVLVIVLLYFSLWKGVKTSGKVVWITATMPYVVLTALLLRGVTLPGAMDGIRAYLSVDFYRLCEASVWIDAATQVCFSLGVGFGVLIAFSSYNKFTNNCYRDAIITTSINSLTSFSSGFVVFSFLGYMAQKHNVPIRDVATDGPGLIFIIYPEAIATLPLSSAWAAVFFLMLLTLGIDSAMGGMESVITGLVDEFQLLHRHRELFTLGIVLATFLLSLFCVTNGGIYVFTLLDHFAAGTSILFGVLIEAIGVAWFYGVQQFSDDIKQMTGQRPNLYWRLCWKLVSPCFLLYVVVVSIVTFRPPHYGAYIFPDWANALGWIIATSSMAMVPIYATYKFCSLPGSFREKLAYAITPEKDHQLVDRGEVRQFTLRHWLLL
Chain of Sodium-dependent serotonin transporter (P31652 whole entry): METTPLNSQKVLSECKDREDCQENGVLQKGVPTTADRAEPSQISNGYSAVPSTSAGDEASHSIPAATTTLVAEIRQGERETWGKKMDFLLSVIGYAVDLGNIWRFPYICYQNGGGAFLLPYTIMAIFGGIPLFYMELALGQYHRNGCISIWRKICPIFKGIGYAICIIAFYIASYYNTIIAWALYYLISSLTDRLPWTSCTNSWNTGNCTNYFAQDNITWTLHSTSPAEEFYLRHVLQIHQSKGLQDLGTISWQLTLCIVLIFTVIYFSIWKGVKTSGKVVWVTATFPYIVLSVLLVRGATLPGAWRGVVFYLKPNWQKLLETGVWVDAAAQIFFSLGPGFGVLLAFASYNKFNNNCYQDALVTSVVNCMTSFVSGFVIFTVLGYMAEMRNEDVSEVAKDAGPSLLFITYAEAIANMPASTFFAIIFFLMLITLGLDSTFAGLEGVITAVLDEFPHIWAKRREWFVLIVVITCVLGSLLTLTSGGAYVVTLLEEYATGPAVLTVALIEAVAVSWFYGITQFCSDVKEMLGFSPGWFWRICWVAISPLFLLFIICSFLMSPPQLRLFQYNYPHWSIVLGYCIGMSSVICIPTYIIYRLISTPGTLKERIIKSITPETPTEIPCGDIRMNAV

Regarding `CN1C2CCC1[C@@H](c1cc(-c3ccc(F)cc3)no1)[C@@H](OC(c1ccc(F)cc1)c1ccc(F)cc1)C2` (mixture of isomers), the Ki in data set [1] turned out to be 2990 nM; in data set [2], 1640 nM; in data set [3] it was 69.2 nM.
For the molecule `Fc1ccc(C(OC2CC3CCC(C2)N3CC2CC2)c2ccc(F)cc2)cc1` (stereo not drawn), the Selectivity ratio in [4] came to 161. For the same molecule, the inhibition constant (Ki) was 1420 nM in data set [1], 1640 nM in data set [2] and 24.6 nM in data set [3]. Further, the concentration for half-maximal inhibition (IC50) in data set [5] turned out to be 3960 nM.
For the molecule `CN1C2CCC1[C@@H](c1cc(-c3ccc(Cl)cc3)no1)[C@@H](OC(c1ccc(F)cc1)c1ccc(F)cc1)C2` (mixture of isomers), the Ki in data set [1] turned out to be 756 nM; in data set [2], 1580 nM; in data set [3] it was 66.6 nM.
On to `CCOC(=O)[C@@H]1C2CCC(C[C@@H]1OC(c1ccc(F)cc1)c1ccc(F)cc1)N2CC1CC1` (mixture of isomers), for which the Ki in [1] worked out at 3730 nM; in data set [2], 555 nM; in [3] it was 12 nM.
As to `Cc1ccc(C2CC3CCC(C2c2cc(-c4ccc(Cl)cc4)no2)N3C)cc1` (stereo not drawn), the inhibitory constant (Ki) was found to be 29100 nM in [1]; 887 nM in data set [2]; 242 nM in [7]; 8.55 nM in data set [3]; 9.7 nM in data set [8]; 27 nM in data set [9]. Further, in data set [6], the Ratio Ki was 9.
In the case of `NCCN1C2CCC1CC(OC(c1ccc(F)cc1)c1ccc(F)cc1)C2` (stereo not drawn), the Ki in [1] came to 4600 nM; in [2] it was 1420 nM; in data set [3] it was 5.59 nM.
`Fc1ccc(C(OC2CC3CCC(C2)N3CCN2CCCCC2)c2ccc(F)cc2)cc1` (stereo not drawn): the Ki worked out at 1460 nM in data set [1], 370 nM in data set [2] and 13.2 nM in data set [3].
Consider `CN(C)CCN1C2CCC1CC(NC(c1ccc(F)cc1)c1ccc(F)cc1)C2` (stereo not drawn), for which, in data set [4], the Selectivity ratio was determined as 383. The Ki was determined as 12000 nM in data set [1]; 4010 nM in data set [2]; 202 nM in data set [7]; 14.3 nM in [3]; 40 nM in data set [8]; 16 nM in data set [9]. Further, in data set [6], the Ratio Ki stood at 20. The IC50 in data set [5] is 5480 nM.
For `Fc1ccc(C(OC2CC3CCC(C2)N3CCc2c[nH]c3ccccc23)c2ccc(F)cc2)cc1` (stereo not drawn), the inhibition constant Ki in data set [1] turned out to be 490 nM; in data set [2], 7350 nM; in [7], 1700 nM; in data set [3] it was 29.2 nM; in data set [9], 253 nM. For the same molecule, the Ratio Ki in data set [6] came out at 6.7.
Consider `C=C[C@@H]1C2CCC(C[C@@H]1OC(c1ccc(F)cc1)c1ccc(F)cc1)N2CCN(C)C` (mixture of isomers), for which the results for the Ki in data set [1] and in data set [3] were 5100 nM and 13.5 nM, respectively.
`CC(C)[C@@H](N)CN1C2CCC1CC(NC(c1ccc(F)cc1)c1ccc(F)cc1)C2` (stereo partly drawn): the Ki in data set [1] worked out at 5400 nM; in [2] it was 2350 nM; in [3] it was 21 nM.
Consider `Cc1ccc(-c2cc([C@@H]3C4CCC(C[C@@H]3OC(c3ccc(F)cc3)c3ccc(F)cc3)N4C)on2)cc1` (mixture of isomers), for which the inhibition constant (Ki) in data set [1] came out at 4410 nM; in data set [2], 2710 nM; in data set [3], 93.5 nM.
In the case of `CCOC(=O)[C@@H]1C2CCC(C[C@@H]1OC(c1ccc(F)cc1)c1ccc(F)cc1)N2CCc1c[nH]c2ccccc12` (mixture of isomers), the Ki in [1] is 746 nM; in [2] it was 1450 nM; in data set [7], 1080 nM; in data set [3], 26.1 nM; in data set [8] it was 944 nM; in data set [9], 147 nM.
Regarding `CN1C2CCC1[C@@H](c1cc(-c3ccccc3)no1)C(OC(c1ccc(F)cc1)c1ccc(F)cc1)C2` (single isomer, unassigned), the Ki in data set [1] came to 1320 nM; in data set [2] it was 413 nM; in data set [7], 183 nM; in data set [3], 14.4 nM; in data set [8], 212 nM; in data set [9], 28 nM. Besides, in data set [6], the Ratio Ki came to 6.5.
Take `CN(C)CCN1C2CCC1CC(OC(c1ccc(F)cc1)c1ccc(F)cc1)C2` (stereo not drawn): the Stability in [10] is 88%. The Selectivity ratio in data set [4] was determined as 686. Further, the Ki in [1] was determined as 3150 nM; in data set [2], 933 nM; in data set [7], 63 nM; in data set [3] it was 12 nM; in [8] it was 47 nM; in data set [9] it was 10 nM. Further, the Ratio Ki in data set [6] came out at 6.3. The IC50 in [5] was 8230 nM. The Activity in data set [11] is listed as 14%; in data set [12], less than 50%; in data set [13], 23%. In data set [14], the outcome was Active.
`CC(C)[C@@H](N)CN1C2CCC1CC(OC(c1ccc(F)cc1)c1ccc(F)cc1)C2` (stereo partly drawn): in data set [4], the Selectivity ratio is 345. Also, the Ki in [1] was found to be 3870 nM; in [2], 2130 nM; in [7], 307 nM; in data set [3], 13.2 nM; in data set [8], 133 nM; in data set [9], 81 nM. Further, the Ratio Ki in data set [6] was 3.8.
Consider `CCCCN1C2CCC1CC(NC(c1ccc(F)cc1)c1ccc(F)cc1)C2` (stereo not drawn), for which the Ratio Ki in data set [6] is 15. In addition, the Ki in data set [7] was found to be 355 nM; in data set [8], 62 nM; in data set [9], 24 nM.
As for `CN1C2CCC1[C@@H](c1cc(-c3ccccc3)no1)[C@@H](OC(c1ccc(F)cc1)c1ccc(F)cc1)C2` (mixture of isomers), the Ki worked out at 3830 nM in [1]; 1100 nM in data set [2]; 3490 nM in data set [7]; 60.8 nM in data set [3]; 1300 nM in data set [8]; 1480 nM in [9]. The Ratio Ki in data set [6] came to 2.4.
For `CCOC(=O)[C@@H]1C2CCC(C[C@@H]1OC(c1ccc(F)cc1)c1ccc(F)cc1)N2C[C@H](N)C(C)C` (mixture of isomers), the Ki in [1] is 1370 nM; in [2], 4470 nM; in data set [7], 1560 nM; in data set [3], 53.8 nM; in data set [8] it was 1050 nM; in data set [9], 221 nM. The Ratio Ki in [6] was found to be 7.1.
`Cc1ccc(-c2cc(C3C(c4ccc(Cl)cc4)CC4CCC3N4C)on2)cc1` (stereo not drawn): the Ki in [1] was 23500 nM; in [2], 1170 nM; in [7] it was 140 nM; in [3] it was 10.7 nM; in data set [8], 16 nM; in data set [9], 35 nM. Further, in data set [6], the Ratio Ki was found to be 4.
For the molecule `Fc1ccc(C(NC2CC3CCC(C2)N3CCN2CCCCC2)c2ccc(F)cc2)cc1` (stereo not drawn), the Ki in data set [1] was determined as 3780 nM; in [2], 612 nM; in [3], 10.6 nM.
